Bioassay records from PubChem.
Only some compounds are listed: those with a hit (about 2.3% of all), similar ones and a draw of the others.
SUMO1 PPI mod = modulators of human SUMO1-mediated protein-protein interactions; SUMO1 binding to a labelled peptide, TR-FRET, 1 h; inhibition, % at 20 µM; 360,000 compounds, 0.33% hits; AID 602429; in the data active = inhibition above about 37%
Target sequence (P63165 whole entry, looked up): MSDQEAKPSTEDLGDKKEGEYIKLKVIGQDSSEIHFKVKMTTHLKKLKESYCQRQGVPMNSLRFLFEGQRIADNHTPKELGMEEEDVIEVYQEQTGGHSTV
MT1-MMP act inh = blocks activation of human MT1-MMP; HT1080 RFP-PRO-GFP cells, GFP/RFP ratio fluorescence, overnight; percent of plate control window, DMSO zero; GFP/RFP ratio change, % at 20 µM; 360,000 compounds, 0.061% hits; AID 651647;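 active = GFP/RFP ratio change of at least 30% with cell ATP level not reduced by more than half and red fluorescence within 50% of control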
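Assay system: RFP-PRO-GFP reporter HT1080 cells; read-out basis: GFP/RFP fluorescence ratio; benchmarks: DMSO wells and RFP-L50D-GFP cells; doses: 20 µM single dose, 1% DMSO; schedule: overnight cell settling, then overnight compound exposure, 37 °C, 5% CO2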
CSN deneddyl inh = blocks human CSN-mediated cullin deneddylation; Purified CSN, SCF-Nedd8-OG deneddylation, fluorescence polarization; 360,000 compounds, 0.38% hits; AID 651999; inhibition, % at 12.5 µM; Q92905;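 active = pattern-corrected inhibition above about 35%, with an unprinted fluorescence ratio check between 0.5 and 1.5, limit read from the data, passing the limit was not always enough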
Target sequence (Q92905 whole entry, looked up, one chain of several): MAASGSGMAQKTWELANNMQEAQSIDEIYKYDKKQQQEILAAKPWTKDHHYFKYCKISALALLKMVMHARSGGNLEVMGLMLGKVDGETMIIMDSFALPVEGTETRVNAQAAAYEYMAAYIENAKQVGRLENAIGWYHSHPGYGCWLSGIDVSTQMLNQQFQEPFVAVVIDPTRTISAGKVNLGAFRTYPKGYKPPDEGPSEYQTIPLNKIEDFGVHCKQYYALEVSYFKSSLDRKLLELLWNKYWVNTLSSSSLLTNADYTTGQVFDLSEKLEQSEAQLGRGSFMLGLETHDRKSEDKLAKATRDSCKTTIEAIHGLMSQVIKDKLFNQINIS
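Schedule: reaction 90 min, room temperature / Assay system: HEK293T-derived human Csn5 enzyme / Input: Csn5 at 0.24 nM final / Measure: inhibition of Csn5 cleavage, % / Control set: substrate-only high control, full reaction low control / Technique: fluorescence polarization of the substrate / Buffer or medium: Tris/NaCl/DTT buffer, pH 7.5 / Reagent: SCFSkp2-Nedd8OG substrate at 10 nM final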
DNMT1 block = DNMT1 (human) enzyme inhibition | P26358 | inhibition (reported as % activation of signal), % at 10 µM | DNMT1 molecular beacon, Hinp1I cleavage, fluorescence | 360,000 compounds, 0.83% hits; in the data active = inhibition above about 50%
SKN-1 inh = C. elegans SKN-1 inhibition; C. elegans VP596 Pgst-4::GFP/RFP ratio, acrylamide-induced, 24 h; inhibition, % at 21.8 µM; 360,000 compounds, 0.49% hits; AID 624304;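 active = interference check ratio from 0.5 to 1.5 plus GFP to RFP signal ratio inhibition reaching or exceeding a fixed threshold, cut at about 30% in these data, passing the limit was not always enough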
Rpn11 block = blocks the human proteasome subunit Rpn11 | O00487 | human 26S proteasome, Ub4-pepOG fluorescence polarization; 20S core pre-blocked with epoxomicin | inhibition, % at 20 µM | 360,000 compounds, 0.59% hits | AID 588493;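 active = inhibition at 20 µM, scaled to each plate's controls, above about 33%, limit read from the data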
DNMT1 confirm = confirmation of human DNMT1 inhibitors | shares compounds with DNMT1 block | DNMT1 molecular beacon HinP1I cleavage, fluorescence | inhibition, % at 10 µM | 2,300 compounds, 8% hits | AID 602385;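 active = average inhibition of at least 30% in the single-concentration confirmation test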
Beacon interf = counter-screen for DNMT1 inhibitors: spectral interference; 2,300 compounds, 1% hits; DNMT1 molecular beacon spectral interference counterscreen, fluorescence 485/520; activation (fluorescence interference), % at 10 µM; shares compounds with DNMT1 block;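 active = activation of at least 30% at 10 µM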;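 note: DNMT1 catalytic domain with a HinP1I cleavage step and a FAM/dabcyl DNA beacon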
Numbers stand for hits; – = inactive; · = no result given; ! = not confirmed by another sample.

SMILES	SUMO1 PPI mod	MT1-MMP act inh	CSN deneddyl inh	DNMT1 block	SKN-1 inh	Rpn11 block	DNMT1 confirm	Beacon interf
CS/C(=N\S(=O)(=O)c1cccs1)Nc1ccc(N2CCOCC2)cc1	–	–	–	83!	–	–	–	–
COc1ccc(C(CNC(=O)c2ccc(S(=O)(=O)Nc3cccc(C)c3C)cc2)N2CCOCC2)cc1 (stereo not drawn)	–	–	–	95	–	–	–	–
CCOc1cccc(=O)c2c(C)n(-c3ccc(C(=O)O)cc3)c(C)c12	41	–	–	94	–	–	–	–
O=C(O)C(C(=O)/C=C/c1ccco1)=C1SCCS1	–	–	–	95.8	–	–	–	–
Cc1c(C)n(Cc2ccccc2)c2ccc(C(=O)NCCN3CCOCC3)cc12	–	–	–	–	–	–	·	·
COCCNC(=O)C1CCCN(Cc2ccccc2-c2ccccc2)CC1 (stereo not drawn)	–	–	–	–	–	–	·	·
CC(=O)[C@@]1(O)CC[C@H]2[C@@H]3C[C@H](C)C4=CC(=O)C=C[C@]4(C)[C@@]3(F)[C@@H](O)C[C@@]21C	–	–	–	80	–	–	–	–
S=C(c1cn(CCOc2ccccc2)c2ccccc12)N1CCCC1	–	–	–	–	–	–	·	·
COc1cc(C2/C(=C(\O)c3ccc4c(c3)CC(C)O4)C(=O)C(=O)N2CC2CCCO2)cc(OC)c1OC (stereo not drawn)	–	–	–	–	–	–	·	·
CCOC(=O)[C@]12CCC=C1N(Cc1ccc(Cl)cc1Cl)C(=O)[C@H](CC(=O)NCc1ccc(OC)c(OC)c1)C2	–	–	–	·	–	·	·	·
Cc1cc(C)n(-c2ccc(Oc3ccccc3)c(S(=O)(=O)O)c2)n1	–	–	–	–	–	–	·	·
Cc1cc2nc3c(=O)n(CCc4ccccc4)c(=O)[nH]c3nc2cc1N	–	–	–	63	–	–	65	90
CCOC(=O)C1(C)CCCN(C(=O)c2ccc(OC)cc2)C1 (stereo not drawn)	–	–	–	–	–	–	·	·
COc1ccc(C(C(=O)NC(C)(C)C)n2c(-c3ccc(-c4ccccc4)cc3)nc3ccccc32)cc1 (stereo not drawn)	–	–	–	·	–	·	·	·
O=C(NC1CCCC1)C(c1ccccc1)n1c(-c2ccc3c(c2)CCO3)nc2ccccc21 (stereo not drawn)	–	–	–	·	–	·	·	·
CC(C)c1cccc(-c2csc(C(C)(O)c3ccncc3)n2)c1 (stereo not drawn)	–	–	–	–	–	–	·	·
Cc1ccc(CNc2ccc3nnc(-c4ccccc4)n3n2)cc1	–	–	38	74	–	–	–	–
COc1cc(/C=C2/SC(=O)NC2=O)ccc1OC(=O)c1ccco1	–	–	–	–	–	–	·	·
Cc1ccsc1/C=N/N=C/c1sccc1C	–	–	–	56	–	–	–	–
Cc1cccc(NC(=O)CSCC(=O)Nc2ccccc2N2CCCCC2)c1	–	–	–	94	–	–	–	–
O=C(NCc1ccc(F)cc1)c1c2c(nc3ccccc13)CCC2	–	–	–	57	–	–	–	–
CCN(CC)S(=O)(=O)c1cc(NS(=O)(=O)c2ccccc2)ccc1C	–	–	–	75	–	–	–	–
CN1CCN(C2CN(CCc3ccccc3)S(=O)(=O)C2)CC1 (stereo not drawn)	–	–	–	–	–	–	·	·
COc1ccc(CN2C(=O)CN(S(C)(=O)=O)CC2(C)C(=O)Nc2c(C)cccc2C)cc1OC (stereo not drawn)	–	–	–	·	–	·	·	·
Cc1ccccc1-c1cccc([C@@H]2C[C@H]3[C@H](CON3C)CN2C(=O)CCc2ccccc2)c1	–	–	–	78	–	–	–	–
CCCCCCN1CCN(C2CN(Cc3cn(Cc4ccc(C)cc4)nn3)S(=O)(=O)C2)CC1 (stereo not drawn)	–	–	–	·	–	·	·	·
COc1ccc(/C=C/C(=O)NC(=S)Nc2ccc(S(=O)(=O)N=C(N)N)cc2)cc1OC	–	–	–	61.0	–	–	–	–
